In ChEMBL document CHEMBL1132939, “Design and synthesis of trans-N-[4-[2-(6-cyano-1,2,3, 4-tetrahydroisoquinolin-2-yl)ethyl]cyclohexyl]-4-quinolinecarboxamide (SB-277011): A potent and selective dopamine D(3) receptor antagonist with high oral bioavailability and CNS penetration in the rat” (J Med Chem, 2000):

Key:
D(2) dopamine receptor = D(2) dopamine receptor (Homo sapiens, UniProt P14416); assay: Binding affinity for human Dopamine receptor D2 expressed in CHO cells; format: cell-based
D(3) dopamine receptor = D(3) dopamine receptor (Homo sapiens, UniProt P35462); assay: Binding affinity for human Dopamine receptor D3 expressed in CHO cells; format: cell-based
Cytochrome P450 2D6 = Cytochrome P450 2D6 (Homo sapiens, UniProt P10635); assay: Inhibition of cytochrome P450 2D6; format: ADME
[1] = Oral bioavailability in rat; conditions: in vivo
[2] = target: 5-hydroxytryptamine receptor 1D (Homo sapiens, UniProt P28221); assay: Binding activity against human 5-hydroxytryptamine 1D receptor
[3] = Compound was evaluated for Blood clearance in rat; conditions: whole blood
[4] = target: 5-hydroxytryptamine receptor 1B (Homo sapiens, UniProt P28222); assay: Binding activity against human 5-hydroxytryptamine 1B receptor
Outline: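 Radioligand competition binding to human receptor, run by a procedure described in an earlier paper. Binding curves were fitted with an iterative four-parameter logistic model to give IC50, which was then converted to pKi.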

[5] = Compound was evaluated for its Half life in rat; conditions: in vivo

Chain of D(2) dopamine receptor (P14416 whole entry): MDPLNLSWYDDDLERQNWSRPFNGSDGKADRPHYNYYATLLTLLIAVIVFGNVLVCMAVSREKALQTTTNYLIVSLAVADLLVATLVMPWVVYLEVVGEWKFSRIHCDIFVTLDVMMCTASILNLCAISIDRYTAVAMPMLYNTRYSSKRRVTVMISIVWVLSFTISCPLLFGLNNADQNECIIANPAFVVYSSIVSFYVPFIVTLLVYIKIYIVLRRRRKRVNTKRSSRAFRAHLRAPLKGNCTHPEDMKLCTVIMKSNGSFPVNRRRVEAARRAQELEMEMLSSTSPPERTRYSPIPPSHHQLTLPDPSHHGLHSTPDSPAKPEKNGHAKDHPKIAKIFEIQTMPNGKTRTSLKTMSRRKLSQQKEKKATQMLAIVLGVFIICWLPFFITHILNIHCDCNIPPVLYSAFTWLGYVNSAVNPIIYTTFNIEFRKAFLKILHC
Chain of D(3) dopamine receptor (P35462 whole entry): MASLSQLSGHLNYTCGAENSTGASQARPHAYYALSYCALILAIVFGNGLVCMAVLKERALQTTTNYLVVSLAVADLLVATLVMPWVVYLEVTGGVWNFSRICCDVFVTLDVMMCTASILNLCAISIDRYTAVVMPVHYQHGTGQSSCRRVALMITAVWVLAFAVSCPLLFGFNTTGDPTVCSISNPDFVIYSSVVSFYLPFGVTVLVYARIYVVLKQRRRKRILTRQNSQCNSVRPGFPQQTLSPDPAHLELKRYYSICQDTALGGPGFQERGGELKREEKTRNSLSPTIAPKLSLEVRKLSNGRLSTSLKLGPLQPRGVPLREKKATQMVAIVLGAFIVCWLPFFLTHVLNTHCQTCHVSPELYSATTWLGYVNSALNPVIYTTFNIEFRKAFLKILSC
Chain of 5-hydroxytryptamine receptor 1D (P28221 whole entry): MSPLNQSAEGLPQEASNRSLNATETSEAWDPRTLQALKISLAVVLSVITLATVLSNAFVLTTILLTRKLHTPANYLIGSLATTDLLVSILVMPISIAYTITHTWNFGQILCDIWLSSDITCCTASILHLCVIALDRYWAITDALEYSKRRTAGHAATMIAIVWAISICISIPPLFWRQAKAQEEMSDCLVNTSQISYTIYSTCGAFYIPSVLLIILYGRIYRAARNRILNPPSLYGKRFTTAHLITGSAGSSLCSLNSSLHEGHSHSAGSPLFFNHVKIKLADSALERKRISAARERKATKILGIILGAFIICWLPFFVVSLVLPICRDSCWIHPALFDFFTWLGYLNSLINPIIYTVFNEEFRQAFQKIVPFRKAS
Chain of 5-hydroxytryptamine receptor 1B (P28222 whole entry): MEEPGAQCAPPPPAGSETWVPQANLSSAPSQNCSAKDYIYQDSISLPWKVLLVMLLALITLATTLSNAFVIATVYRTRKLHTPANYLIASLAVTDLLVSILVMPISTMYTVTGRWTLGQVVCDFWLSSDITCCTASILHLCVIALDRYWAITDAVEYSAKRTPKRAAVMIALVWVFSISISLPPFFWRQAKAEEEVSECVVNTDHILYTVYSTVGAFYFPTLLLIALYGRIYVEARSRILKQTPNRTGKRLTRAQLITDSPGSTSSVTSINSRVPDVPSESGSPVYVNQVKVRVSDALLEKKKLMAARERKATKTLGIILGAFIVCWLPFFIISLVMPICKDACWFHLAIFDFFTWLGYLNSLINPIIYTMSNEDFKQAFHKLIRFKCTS
Chain of Cytochrome P450 2D6 (P10635 whole entry): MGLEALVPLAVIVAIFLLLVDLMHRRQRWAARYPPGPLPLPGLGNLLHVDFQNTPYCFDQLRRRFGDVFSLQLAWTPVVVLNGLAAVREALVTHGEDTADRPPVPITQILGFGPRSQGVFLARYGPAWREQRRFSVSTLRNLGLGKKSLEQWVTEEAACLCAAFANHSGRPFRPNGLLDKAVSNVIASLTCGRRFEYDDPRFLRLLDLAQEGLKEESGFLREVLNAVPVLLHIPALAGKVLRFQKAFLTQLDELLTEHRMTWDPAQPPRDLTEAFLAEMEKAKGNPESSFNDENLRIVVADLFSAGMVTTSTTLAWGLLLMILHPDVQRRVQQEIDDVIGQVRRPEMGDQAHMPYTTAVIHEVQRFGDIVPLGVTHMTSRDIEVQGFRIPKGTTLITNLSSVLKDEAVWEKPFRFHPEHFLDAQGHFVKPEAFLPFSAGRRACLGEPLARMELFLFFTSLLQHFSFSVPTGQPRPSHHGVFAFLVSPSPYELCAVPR

Row | Compound | Ki (D(2) dopamine receptor) [nM] | Ki (D(3) dopamine receptor) [nM] | IC50 (Cytochrome P450 2D6) [nM] | bioavailability [1] [%] | Ki [2] [nM] | clearance [3] [mL/min/kg] | Ki [4] [nM] | half-life [5] [h] | Inhibition (Cytochrome P450 2D6) [%]
1 | N#Cc1ccc2c(c1)CN(CC[C@H]1CC[C@H](NC(=O)/C=C/c3c[nH]c4ccccc34)CC1)CC2 | 126 | 3.16 |  |  |  |  |  |  | 
2 | Cl.N#Cc1ccc2c(c1)CN(CC[C@H]1CC[C@H](NC(=O)c3cc4ccccc4[nH]3)CC1)CC2 |  |  | 800 | 43 | 100 | 6 | 631 | 6.3 | 
3 | N#Cc1ccc2c(c1)CCN(CC[C@H]1CC[C@H](NC(=O)c3ccc4ccccc4c3)CC1)C2 | 1580 | 10 |  |  | 100 |  | > 10000 |  | 
4 | Cl.N#Cc1ccc2c(c1)CCN(CC[C@H]1CC[C@H](NC(=O)c3cc4ccccc4[nH]3)CC1)C2 | 794 | 15.8 |  |  |  |  |  |  | 17
5 | N#Cc1ccc2c(c1)CN(CC[C@H]1CC[C@H](NC(=O)/C=C/c3ccccc3)CC1)CC2 | 158 | 1.26 |  |  | 100 |  | 158 |  | 
6 | N#Cc1ccc2c(c1)CCN(CC[C@H]1CC[C@H](NC(=O)c3cccc4ccccc34)CC1)C2 | 398 | 7.94 |  |  |  |  |  |  | 
7 | CS(=O)(=O)c1cccc(/C=C/C(=O)N[C@H]2CC[C@H](CCN3CCc4cc(C#N)ccc4C3)CC2)c1.Cl | 316 | 5.01 |  | 45 | 3980 |  | 6310 |  | 
8 | N#Cc1ccc2c(c1)CCN(CC[C@H]1CC[C@H](NC(=O)/C=C/c3ccc(F)cc3)CC1)C2 | 200 | 3.16 |  |  | 631 |  | > 10000 |  | 
9 | N#Cc1ccc2c(c1)CCN(CC[C@H]1CC[C@H](NC(=O)/C=C/c3ccccc3)CC1)C2 | 200 | 3.16 |  |  | 316 |  | 1000 |  | 
10 | O=C(/C=C/c1c[nH]c2ccccc12)NCCCCN1CCc2ccc(OS(=O)(=O)C(F)(F)F)cc2C1 |  |  |  |  | 63.1 |  | 100 |  | 
11 | N#Cc1ccc2c(c1)CN(CCCCNC(=O)/C=C/c1c[nH]c3ccccc13)CC2 | 794 | 12.6 |  |  | 251 |  | 158 |  | 
